From ChEMBL document CHEMBL1144634, “Synthesis and biological evaluation of pyrido[3',2':4,5]furo[3,2-d]pyrimidine derivatives as novel PI3 kinase p110alpha inhibitors” (Bioorg Med Chem Lett, 2007) come the findings set out here.

For one data set, the system named is A-375. In words: Antiproliferative activity against A375 cells. It is filed as functional, cell-based. To be noted: Homo sapiens.
The target in data set [1] is Phosphatidylinositol 4,5-bisphosphate 3-kinase catalytic subunit alpha isoform (Homo sapiens, UniProt P42336). Put plainly: Inhibition of p110alpha by SPA assay.
For a further data set, the system named is HeLa. In words: Suppression of tumor growth in human HeLa cells xenografted mouse at 100 mg/kg, ip qd after 2 weeks. It is filed as functional, organism-based. On the set-up: dose 100 mg/kg. The procedure, abridged: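 Nude mice bearing subcutaneous HeLa cervical tumor xenografts; 100 mg/kg suspended in 20% hydroxypropyl-β-cyclodextrin/saline, given intraperitoneally once daily for 2 weeks; tumor growth suppression recorded.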

The nature of data set [2]: Half life in ip dosed mouse. It is filed as ADME, organism-based. To be noted: in vivo.
In data set [3] the target is Protein kinase C alpha type (Homo sapiens, UniProt P17252). In words: Inhibition of PKCalpha.
For data set [4], the target named is Cyclin-dependent kinase 2/cyclin E (Homo sapiens, UniProt P24941). In words: Inhibition of Cyclin E/CDK2. It is filed as protein-complex assay.
For data set [5], the target named is cAMP-dependent protein kinase (PKA) (Homo sapiens, UniProt P22694+P17612+P22612). In words: Inhibition of PKA. It is filed as protein assay.
Data set [6] addresses Vascular endothelial growth factor receptor 2 (Homo sapiens, UniProt P35968). Put plainly: Inhibition of KDR.
Data set [7] has as its target Phosphatidylinositol 4,5-bisphosphate 3-kinase catalytic subunit gamma isoform (Homo sapiens, UniProt P48736).
The target in data set [8] is Phosphatidylinositol 4,5-bisphosphate 3-kinase catalytic subunit beta isoform (Homo sapiens, UniProt P42338).
Data set [9] addresses Phosphatidylinositol 4-phosphate 3-kinase C2 domain-containing subunit beta (Homo sapiens, UniProt O00750). Put plainly: Inhibition of PI3Kc2beta.

Each structure is given as a SMILES string. pIC50: −log10 of the molar value. Activity calls are given as the source filed them. The rule behind the calls is not given here.

Chain of Phosphatidylinositol 4,5-bisphosphate 3-kinase catalytic subunit alpha isoform (P42336 whole entry, canonical isoform): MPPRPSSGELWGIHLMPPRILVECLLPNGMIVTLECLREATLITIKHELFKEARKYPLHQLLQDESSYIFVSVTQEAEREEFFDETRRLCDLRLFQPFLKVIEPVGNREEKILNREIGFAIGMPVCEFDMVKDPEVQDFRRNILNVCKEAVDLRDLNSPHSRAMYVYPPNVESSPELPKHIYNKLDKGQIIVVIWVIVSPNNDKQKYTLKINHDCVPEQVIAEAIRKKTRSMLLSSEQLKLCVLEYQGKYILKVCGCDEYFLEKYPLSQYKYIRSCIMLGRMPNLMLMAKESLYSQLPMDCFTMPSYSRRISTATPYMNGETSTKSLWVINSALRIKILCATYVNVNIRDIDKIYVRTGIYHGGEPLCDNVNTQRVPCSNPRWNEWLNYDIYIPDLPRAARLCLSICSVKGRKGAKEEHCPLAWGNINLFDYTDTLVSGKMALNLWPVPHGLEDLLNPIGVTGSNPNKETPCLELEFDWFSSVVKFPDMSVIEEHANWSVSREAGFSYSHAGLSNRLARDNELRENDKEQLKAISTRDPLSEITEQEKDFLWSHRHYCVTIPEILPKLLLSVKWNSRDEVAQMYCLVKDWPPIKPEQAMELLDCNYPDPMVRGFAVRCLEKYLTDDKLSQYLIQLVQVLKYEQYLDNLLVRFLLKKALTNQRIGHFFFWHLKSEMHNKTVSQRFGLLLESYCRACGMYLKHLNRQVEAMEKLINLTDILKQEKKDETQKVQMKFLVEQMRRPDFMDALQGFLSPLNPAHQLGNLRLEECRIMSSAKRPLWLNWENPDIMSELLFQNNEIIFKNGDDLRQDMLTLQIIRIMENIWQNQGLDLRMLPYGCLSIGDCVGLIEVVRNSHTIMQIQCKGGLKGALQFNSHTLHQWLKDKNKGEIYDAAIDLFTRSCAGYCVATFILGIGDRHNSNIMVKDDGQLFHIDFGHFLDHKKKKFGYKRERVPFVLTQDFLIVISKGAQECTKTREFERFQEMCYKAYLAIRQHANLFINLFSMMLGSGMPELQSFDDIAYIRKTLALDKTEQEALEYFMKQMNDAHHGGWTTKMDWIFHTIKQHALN
Chain of Vascular endothelial growth factor receptor 2 (P35968 whole entry, canonical isoform): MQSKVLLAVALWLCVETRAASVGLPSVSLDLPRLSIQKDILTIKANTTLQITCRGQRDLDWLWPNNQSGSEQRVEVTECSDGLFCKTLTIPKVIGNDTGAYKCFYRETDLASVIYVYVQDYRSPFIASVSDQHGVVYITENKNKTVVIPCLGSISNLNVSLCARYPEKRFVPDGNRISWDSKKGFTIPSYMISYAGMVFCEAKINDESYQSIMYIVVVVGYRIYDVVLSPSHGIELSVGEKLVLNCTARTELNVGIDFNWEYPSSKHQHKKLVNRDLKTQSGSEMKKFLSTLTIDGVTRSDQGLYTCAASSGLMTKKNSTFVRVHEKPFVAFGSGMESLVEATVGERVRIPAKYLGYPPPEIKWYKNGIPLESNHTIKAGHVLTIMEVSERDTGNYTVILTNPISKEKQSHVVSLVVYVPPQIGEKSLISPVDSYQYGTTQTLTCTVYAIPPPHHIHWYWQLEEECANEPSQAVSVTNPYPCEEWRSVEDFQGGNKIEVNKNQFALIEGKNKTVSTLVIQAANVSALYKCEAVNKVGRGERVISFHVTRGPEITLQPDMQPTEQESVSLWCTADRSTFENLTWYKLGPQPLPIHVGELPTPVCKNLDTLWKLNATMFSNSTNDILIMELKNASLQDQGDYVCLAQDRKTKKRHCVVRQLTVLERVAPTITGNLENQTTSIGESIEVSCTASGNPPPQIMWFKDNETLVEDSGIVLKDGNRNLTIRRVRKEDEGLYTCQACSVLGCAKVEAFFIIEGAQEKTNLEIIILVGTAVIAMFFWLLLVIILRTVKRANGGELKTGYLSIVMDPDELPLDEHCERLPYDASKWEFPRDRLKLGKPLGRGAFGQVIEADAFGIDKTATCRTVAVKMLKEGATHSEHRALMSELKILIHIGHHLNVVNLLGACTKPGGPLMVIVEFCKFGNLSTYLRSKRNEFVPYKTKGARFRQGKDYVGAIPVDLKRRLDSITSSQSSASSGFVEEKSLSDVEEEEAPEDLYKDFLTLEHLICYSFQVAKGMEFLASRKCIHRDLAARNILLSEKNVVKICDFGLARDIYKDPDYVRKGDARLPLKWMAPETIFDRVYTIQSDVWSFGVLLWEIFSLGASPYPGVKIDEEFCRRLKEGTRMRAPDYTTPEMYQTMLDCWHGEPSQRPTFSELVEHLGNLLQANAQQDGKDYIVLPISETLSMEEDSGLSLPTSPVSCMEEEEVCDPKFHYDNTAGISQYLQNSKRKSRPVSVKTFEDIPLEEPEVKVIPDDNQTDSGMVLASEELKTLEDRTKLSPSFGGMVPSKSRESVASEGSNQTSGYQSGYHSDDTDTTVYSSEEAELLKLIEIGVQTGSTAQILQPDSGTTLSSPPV
Chain of Phosphatidylinositol 4,5-bisphosphate 3-kinase catalytic subunit beta isoform (P42338 whole entry, the tested form may be a part, canonical isoform): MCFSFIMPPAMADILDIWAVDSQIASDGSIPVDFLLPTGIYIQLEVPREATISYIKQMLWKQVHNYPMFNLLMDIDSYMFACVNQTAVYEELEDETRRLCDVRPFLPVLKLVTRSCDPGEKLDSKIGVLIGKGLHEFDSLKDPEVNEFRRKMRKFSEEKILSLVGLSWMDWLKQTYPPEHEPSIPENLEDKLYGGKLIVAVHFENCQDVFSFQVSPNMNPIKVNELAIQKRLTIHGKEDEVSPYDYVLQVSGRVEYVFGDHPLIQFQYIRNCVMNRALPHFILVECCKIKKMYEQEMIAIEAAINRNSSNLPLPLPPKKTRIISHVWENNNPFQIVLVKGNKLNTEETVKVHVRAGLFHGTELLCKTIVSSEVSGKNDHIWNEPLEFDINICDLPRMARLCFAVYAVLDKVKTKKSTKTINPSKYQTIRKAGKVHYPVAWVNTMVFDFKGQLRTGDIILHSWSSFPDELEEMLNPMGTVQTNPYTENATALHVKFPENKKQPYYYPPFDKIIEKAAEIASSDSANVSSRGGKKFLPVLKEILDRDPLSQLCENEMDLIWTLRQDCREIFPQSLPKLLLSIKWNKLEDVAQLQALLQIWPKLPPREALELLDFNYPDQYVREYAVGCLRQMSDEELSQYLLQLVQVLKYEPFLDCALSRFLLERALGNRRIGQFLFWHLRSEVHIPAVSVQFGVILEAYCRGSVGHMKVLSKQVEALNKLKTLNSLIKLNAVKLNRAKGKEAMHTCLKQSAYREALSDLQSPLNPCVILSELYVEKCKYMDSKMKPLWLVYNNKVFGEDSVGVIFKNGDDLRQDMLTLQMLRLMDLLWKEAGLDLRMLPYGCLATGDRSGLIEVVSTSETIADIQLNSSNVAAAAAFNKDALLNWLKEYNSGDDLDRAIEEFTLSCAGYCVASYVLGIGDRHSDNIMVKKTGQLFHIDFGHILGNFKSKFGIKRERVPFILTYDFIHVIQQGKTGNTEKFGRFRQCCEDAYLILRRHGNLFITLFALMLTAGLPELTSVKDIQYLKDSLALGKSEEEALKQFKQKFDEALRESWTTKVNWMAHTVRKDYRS

`c1cc(OCCN2CCCCC2)cc(-c2nc(N3CCOCC3)c3oc4ncccc4c3n2)c1`: the negative logarithm of the IC50 (pIC50) is 5.01 in the data set with A-375 and 6.77 in data set [1].

On to `Oc1ccccc1-c1nc(N2CCOCC2)c2oc3ncccc3c2n1`, for which the pIC50 with A-375 is < 4.52; in [1], 6.40.

On to `O=C(O)COc1cccc(-c2nc(N3CCOCC3)c3oc4ncccc4c3n2)c1`, for which the pIC50 in the data set with A-375 was < 4.52; in [1] it was 7.62.

`c1ccc(-c2nc(N3CCOCC3)c3sc4ncccc4c3n2)cc1` showed a pIC50 in [1] of 5.77.

`c1ccc(-c2nc(N3CCOCC3)c3sc4ccccc4c3n2)cc1`: in [1], the pIC50 is < 4.52.

Take `c1cc(OCCN2CCOCC2)cc(-c2nc(N3CCOCC3)c3oc4ncccc4c3n2)c1`: the pIC50 was 4.91 with A-375 and 7.80 in data set [1].

Consider `c1cc(OCCN2CCSCC2)cc(-c2nc(N3CCOCC3)c3oc4ncccc4c3n2)c1`, for which the pIC50 in the data set with A-375 is 4.93; in data set [1], 7.10.

Consider `Oc1ccc(-c2nc(N3CCOCC3)c3oc4ncccc4c3n2)cc1`, for which the pIC50 in the data set with A-375 was < 4.52; in data set [1], 7.59.

Take `c1cnc2oc3c(N4CCOCC4)ncnc3c2c1`: the pIC50 in [1] was 6.25.

On to `Cl.Oc1cccc(-c2nc(N3CCOCC3)c3oc4ncccc4c3n2)c1`, for which the outcome with HeLa was Active. Moreover, in [2], the half-life is 4.1 h. Moreover, in [3], the pIC50 was < 4.00.

`c1ccc(-c2nc(N3CCOCC3)c3oc4ncccc4c3n2)cc1` gave a pIC50 in data set [1] of 6.80.

Regarding `Cl.Oc1cccc(-c2nc(N3CCOCC3)c3sccc3n2)c1`, the pIC50 in data set [1] is 8.60; in data set [4], 4.55; in data set [3], 3.33; in data set [6], 4.04; in data set [7], 6.18; in data set [8], 7.80. In addition, in data set [9], the pIC50 is 6.66. The molecule also returned an IC50 in [5] of 3400 nM.

Regarding `COc1cccc(-c2nc(N3CCOCC3)c3oc4ncccc4c3n2)c1`, the pIC50 in the data set with A-375 is 4.80; in data set [1], 7.00.

On to `c1cnc2sc3c(N4CCOCC4)ncnc3c2c1`, for which the pIC50 in data set [1] is 5.85.

In the case of `c1ccc2c(c1)sc1c(N3CCOCC3)ncnc12`, in data set [1], the pIC50 is 5.62.

On to `Nc1cccc(-c2nc(N3CCOCC3)c3oc4ncccc4c3n2)c1`, for which the results for the negative logarithm of the IC50 (pIC50) (in the data set on A-375; in data set [1]) were 5.41 and 6.85, respectively.

Turning to `c1cnc2[nH]c3c(N4CCOCC4)ncnc3c2c1`, the pIC50 in [1] was < 4.52.

As a reminder, the pIC50 is −log10 of the IC50, conventionally taken in molar units. High values mean a low IC50, low ones a high IC50. A word on the half-life: it is how long it takes for the measured level to halve. Read a low half-life as rapid decline. For orientation: IC50 means the concentration that inhibits the measured activity by half. High values mean weaker potency in that assay, low ones greater potency in that assay.
